What was measured:
Rattus norvegicus [1] = experiment: Antiinflammatory activity in Wistar rat assessed as inhibition of carrageenan-induced paw volume at 100 mg/kg, po measured after 1 hr of carrageenan challenge (reference value: 0.94 +/- 0.05 ml); assay type: functional
Rattus norvegicus [2] = experiment: Antiinflammatory activity in Wistar rat assessed as inhibition of carrageenan-induced paw volume at 100 mg/kg, po measured after 6 hrs of carrageenan challenge (reference value: 1.69 +/- 0.08 ml); assay type: functional
[3] = target: T1, Prostaglandin G/H synthase 1 (Ovis aries) (UniProt P05979); experiment: Inhibition of ovine COX1 assessed as appearance of oxidized N,N,N,N'- tetramethyl-p-phenylenediamine at 100 uM
T1 sequence (whole entry): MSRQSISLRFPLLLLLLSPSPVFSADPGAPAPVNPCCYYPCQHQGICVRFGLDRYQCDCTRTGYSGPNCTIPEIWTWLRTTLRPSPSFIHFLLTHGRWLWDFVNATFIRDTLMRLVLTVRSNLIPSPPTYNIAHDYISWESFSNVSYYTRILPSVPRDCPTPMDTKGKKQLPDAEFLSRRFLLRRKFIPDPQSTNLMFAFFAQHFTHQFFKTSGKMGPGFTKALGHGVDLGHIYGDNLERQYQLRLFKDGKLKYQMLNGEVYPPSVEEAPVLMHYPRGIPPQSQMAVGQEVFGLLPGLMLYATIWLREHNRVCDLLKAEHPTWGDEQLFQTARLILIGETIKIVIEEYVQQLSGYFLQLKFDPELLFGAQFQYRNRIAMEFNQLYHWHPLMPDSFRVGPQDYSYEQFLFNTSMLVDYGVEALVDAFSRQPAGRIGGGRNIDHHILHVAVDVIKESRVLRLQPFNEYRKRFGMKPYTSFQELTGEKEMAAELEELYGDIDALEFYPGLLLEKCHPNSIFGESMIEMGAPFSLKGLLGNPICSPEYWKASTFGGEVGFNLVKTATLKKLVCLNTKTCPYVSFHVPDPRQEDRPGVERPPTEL
Method in brief: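 Colorimetric ovine COX screening kit. The reaction held assay buffer, heme, COX-1 enzyme and test sample at 100 µM. The COX peroxidase activity was followed by the appearance of oxidized TMPD at 590 nm. Inhibition was calculated as (1 − T/C)×100, where C is the absorbance of the uninhibited well.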

Rattus norvegicus [4] = experiment: Antiinflammatory activity in Wistar rat assessed as inhibition of carrageenan-induced paw volume at 100 mg/kg, po measured after 3 hrs of carrageenan challenge (reference value: 1.17 +/- 0.1 ml); assay type: functional
Mus musculus = experiment: Antiinflammatory activity in mouse assessed as inhibition of acetic acid-induced vascular permeability by measuring Evan's blue dye leakage at 100 mg/kg, po administered 1 hr before acetic acid challenge measured after 30 mins; assay type: functional
Method in brief: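 Mice, n=6 per group, were dosed orally at 100 mg/kg; the vehicle was 2% gum acacia at 10 mL/kg. After 1 h they received 0.25 mL of 0.6% v/v acetic acid i.p., then immediately 10% w/v Evans blue at 10 mL/kg i.v. by tail vein. After 30 min they were killed with ether. The viscera were irrigated with 5 mL saline; the perfusate was filtered, made up to 10 mL, and dye read at 620 nm.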

Compound	Activity (Rattus norvegicus [1]) [mL]	Activity (Rattus norvegicus [2]) [mL]	inhibition [3] [%]	Activity (Rattus norvegicus [4]) [mL]	inhibition in vivo at 100 mg/kg (Mus musculus) [%]
COc1cc(OC)c2c(=O)cc(-c3cccc([N+](=O)[O-])c3)oc2c1-c1ccnn1C	1.04	1.02	47.4	1	33.3
COc1cc(OC)c2c(=O)cc(-c3ccco3)oc2c1-c1ccnn1C	0.87	0.88	20.4	0.94	60.5
COc1cc(OC)c2c(=O)cc(-c3ccc(F)cc3F)oc2c1-c1ccnn1C	0.78	1.44	51.6	1.01	–
COc1cc(OC)c(-c2cc(=O)c3c(OC)cc(OC)c(-c4ccnn4C)c3o2)c(OC)c1	0.83	0.97	45.7	0.95	72.3
COc1ccc(-c2cc(=O)c3c(OC)cc(OC)c(-c4ccnn4C)c3o2)cc1OC	0.79	0.99	48.4	0.96	68.2
COc1cc(OC)c2c(=O)cc(-c3ccc(Br)cc3)oc2c1-c1ccnn1C	0.81	1.11	54.1	0.99	35.1
COc1ccc2c(c1)c(CC(=O)O)c(C)n2C(=O)c1ccc(Cl)cc1 [INDOMETHACIN]	0.86	0.78	–	0.95	70.4
COc1cc(OC)c2c(=O)cc(-c3c(F)cccc3F)oc2c1-c1ccnn1C	0.88	1.44	52.2	1.24	–
COc1cc(OC)c2c(=O)cc(-c3cccs3)oc2c1-c1ccnn1C	0.91	1.55	60	1.18	–
COc1cc(OC)c2c(=O)cc(-c3ccc(Cl)cc3Cl)oc2c1-c1ccnn1C	0.89	1.32	46.1	1.11	–
COc1cc(OC)c2c(=O)cc(-c3ccc(F)c(F)c3)oc2c1-c1ccnn1C	0.79	1.2	52.8	0.99	–
COc1cc(OC)c2c(=O)cc(-c3ccc4c(c3)OCO4)oc2c1-c1ccnn1C	0.86	1.07	51.6	0.92	25.3
COc1cc(OC)c2c(=O)cc(-c3c(Cl)cccc3Cl)oc2c1-c1ccnn1C	0.79	1.01	48.9	1.46	57.8
COc1cc(OC)c2c(=O)cc(-c3ccccc3)oc2c1-c1ccnn1C	0.77	1.22	54.1	0.91	–
COc1cc(OC)c2c(=O)cc(-c3ccc(F)cc3)oc2c1-c1ccnn1C	0.76	1.17	54.1	1.05	51.9
